Experiment [1] is described as follows: inhibitors of TNFa-induced NFkB p65 translocation, primary screen, imaging, HUVEC, MLSMR starter and 10KST1 sets (AID 438;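 active = inhibition above 20% together with a positive visual image hit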;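 also: compound added about 3h40 before a 20 min TNFalpha stimulation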;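 as to inhibition: signal is the nuclear over cytoplasmic p65 intensity ratio per well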). As to conditions: HUVEC TNFa-induced p65 nuclear translocation; cell count: measured here: nuclei count (cytotoxicity indicator), at 2.08 µM; inhibition: at 2 µM, stronger effect = higher value, 0% TNFa-plus-vehicle, 100% no-TNFa wells.
Experiment [2] in a line: inhibitors of mutant huntingtin aggregation, primary screen, imaging, exon1htt(103Q)mCFP cells, high-content imaging (AID 483;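 active = visual image review flags a hit and inhibition of aggregation exceeds 20%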;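 also: compound exposure lasted 3 days before fixation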;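 as to nuclei count: percent of the per-plate median nuclei count of sample wells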). As to conditions: exon1htt(103Q)mCFP cell line, aggregate imaging, at 2 µM; inhibition of aggregation: stronger effect = higher value; nuclei count: measured here: cell count, toxicity.
A short description of experiment [3]: inhibitors of E-selectin induction by TNFa, primary screen, imaging, HUVEC, immunofluorescence, MLSMR starter and 10KST1 sets (AID 487;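 active = visually confirmed hit in the image check and inhibition above 20%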;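 as to inhibition: signal is fraction of cell area covered by stained E-selectin grains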;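 as to nuclei count: 100% = median nuclei count of all wells on the same plate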). The conditions noted are these: HUVEC TNFalpha-induced E-selectin immunofluorescence imaging, at 2 µM; inhibition: stronger effect = higher value; nuclei count: measured here: cell number, toxicity.
Experiment [4] has as its target Voltage-gated potassium channel subunit beta-2 (Rattus norvegicus) (UniProt P62483). Kind of experiment: KvBeta enzyme negative modulators, primary screen, biochemical, NADPH fluorescence (AID 622;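 active = fluorescence slope higher than the sample average by over 3 SD, cut at about -0.22 in these data, passing the limit was not always enough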;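 also: slope of raw intensity against log time taken from 70 to 1610 s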). As to conditions: recombinant KvBeta, 4-cyanobenzaldehyde reduction, at 10 µM, stronger effect = higher value.
For experiment [5] the target is unchanged. In words: KvBeta positive modulators, primary screen, biochemical, NADPH fluorescence (AID 623;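 active = NADPH fluorescence slope more negative than the mean of all samples by about 3 SD, 99.7% confidence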;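 also: fluorescence intensity change per second fitted from 20 to 320 s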). As to conditions: Recombinant KvBeta, NADPH fluorescence decrease slope, 10 min; at 10 µM; stronger effect = lower value.
Experiment [6] has as its target Muscarinic acetylcholine receptor M4 (Homo sapiens) (UniProt P08173). In words: compounds altering M4/GIRK thallium flux, either direction, primary screen, M4 allosteric agonist project, cell-based, HEK293 M4/GIRK, BTC-AM (AID 625;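 active = fluorescence slope after compound addition differing from the mean of all tested samples at 99.7% confidence, mostly higher but some lower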;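 also: thallium influx through GIRK channels coupled to M4 in HEK293 cells with BTC-AM dye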). The conditions noted are these: at 10 µM, actives lie on both sides. The method, boiled down:
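assay system = HEK293 cells with M4 receptor and GIRK channels | medium = pH 7.3 thallium assay buffer | doses = 10 µM final, single point | timing = cells overnight at 37 °C, BTC-AM loading 1 h, reads 2 min total | signal = BTC-AM fluorescence, 1 Hz kinetic reads | read-out = post-addition slope, 15–24 s, of baseline-normalized fluorescence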

Experiment [7] can be described thus: inhibitors of Sendai virus-induced IRF3 signaling, primary screen, TLR/RLR signaling modifier project, cell-based, Sendai virus stimulus, luciferase, 10K MLSCN set (AID 602276).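 Also: firefly luciferase from ISG56 promoter only with Renilla not read in this screen; 0% = Sendai virus plus DMSO and 100% = medium plus DMSO without virus.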 As to conditions: HEK293 RL24 IRF3 luciferase reporter, at 10 µM, stronger effect = higher value. A general note: Reporter assays use an easily measured gene product as a stand-in for the process of interest.

Experiment [8] in a line: inhibitors of poly I:C-induced TLR3 signaling, primary screen, cell-based, poly I:C stimulus, luciferase, 10K MLSCN set (AID 602277;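 active = inhibition of the reporter signal at or above 50%; inactive = inhibition below 50%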). As to conditions: HEK293-TLR3 RL24 IRF3 luciferase reporter, at 10 µM, stronger effect = higher value.

Active and inactive are the calls of the source.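 The calls were made as follows, unless noted: active = inhibition at or above 50% at 10 µM; inactive = inhibition below 50%.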

Voltage-gated potassium channel subunit beta-2 (Rattus norvegicus), sequence (P62483 whole entry, looked up): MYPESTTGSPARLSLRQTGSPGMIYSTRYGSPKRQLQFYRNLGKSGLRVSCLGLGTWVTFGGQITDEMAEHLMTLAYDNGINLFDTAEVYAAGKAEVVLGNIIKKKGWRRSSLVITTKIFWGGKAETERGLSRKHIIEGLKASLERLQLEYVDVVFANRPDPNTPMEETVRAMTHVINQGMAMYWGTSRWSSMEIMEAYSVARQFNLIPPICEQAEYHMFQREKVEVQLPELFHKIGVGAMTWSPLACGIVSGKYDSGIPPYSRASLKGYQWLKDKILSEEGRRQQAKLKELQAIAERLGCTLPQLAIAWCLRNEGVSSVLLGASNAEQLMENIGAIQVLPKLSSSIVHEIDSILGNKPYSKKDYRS
Muscarinic acetylcholine receptor M4 (Homo sapiens), sequence (P08173 whole entry, looked up): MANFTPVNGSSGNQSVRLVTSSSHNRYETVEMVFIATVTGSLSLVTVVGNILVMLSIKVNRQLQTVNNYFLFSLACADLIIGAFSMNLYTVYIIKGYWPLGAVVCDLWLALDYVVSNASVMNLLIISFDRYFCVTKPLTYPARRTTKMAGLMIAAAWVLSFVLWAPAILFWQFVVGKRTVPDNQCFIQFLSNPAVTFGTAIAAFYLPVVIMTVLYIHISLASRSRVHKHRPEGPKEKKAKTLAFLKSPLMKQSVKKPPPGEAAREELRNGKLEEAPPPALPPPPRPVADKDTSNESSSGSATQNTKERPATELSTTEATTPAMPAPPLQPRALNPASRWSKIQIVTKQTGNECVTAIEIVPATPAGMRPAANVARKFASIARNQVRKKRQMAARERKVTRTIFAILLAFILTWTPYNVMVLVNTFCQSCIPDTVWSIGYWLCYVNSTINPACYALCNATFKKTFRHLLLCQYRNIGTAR

With `Cc1ccc(-c2noc(C3CCCN(C(=O)c4ccc(F)cc4F)C3)n2)cc1` (stereo not given), in experiment [1], the cell count stood at 753. The inhibition – broadly, the relative decrease from the control value, in per cent – in experiment [1] was -11.3% (inactive); in experiment [3], -21.5% (inactive); in experiment [7], -9.91% (inactive); in experiment [8], -43.3% (inactive). Moreover, the inhibition of aggregation in experiment [2] is 1.1% (inactive). In addition, the nuclei count in experiment [2] was found to be 58.6%; in experiment [3], 124%. The fluorescence slope in experiment [4] was -0.274 (inactive); in experiment [6] it was 0.00592 (inactive). Also, in experiment [5], the NADPH fluorescence slope is -6.5e-06 (inactive).

With `Cc1ccc(C)c(S(=O)(=O)NCc2ccc(C(=O)N3CCN(C)CC3)cc2)c1`, the cell count in experiment [1] turned out to be 328. The inhibition was 1.1% (inactive) in experiment [1], -101% (inactive) in experiment [3], 3.27% (inactive) in experiment [7] and 19.6% (inactive) in experiment [8]. Further, the inhibition of aggregation in experiment [2] is 27.1% (inactive). For the same compound, the nuclei count in experiment [2] turned out to be 105%; in experiment [3], 106%. In addition, the fluorescence slope in experiment [4] was -0.332 (inactive); in experiment [6] it was 0.00527 (inactive). For the same compound, the NADPH fluorescence slope in experiment [5] was -4.8e-05 (inactive).

With `O=c1cc(-c2ccco2)oc2ccc(Cl)cc12`, the cell count in experiment [1] is 286. In addition, the inhibition was -0.8% (inactive) in experiment [1], 32.1% (inactive) in experiment [3], 6.8% (inactive) in experiment [7] and -71.7% (inactive) in experiment [8]. In experiment [2], the inhibition of aggregation was 19.7% (inactive). Moreover, the values for the nuclei count in experiment [2] and in experiment [3] were 70% and 111%, respectively. The fluorescence slope in experiment [4] is -0.568 (inactive); in experiment [6], 0.00691 (inactive). Further, in experiment [5], the NADPH fluorescence slope is -2.4e-05 (inactive).

As for `O=C(Cn1nnc2c(cnn2-c2ccc(F)cc2)c1=O)c1ccccc1F`, in experiment [1], the cell count amounted to 438. For the same compound, the inhibition in experiment [1] is 5.1% (inactive); in experiment [3], -86.3% (inactive); in experiment [7] it was 11.8% (inactive); in experiment [8], 10.7% (inactive). Moreover, the inhibition of aggregation in experiment [2] was -13.6% (inactive). The nuclei count in experiment [2] was 104%; in experiment [3], 118%. Also, the fluorescence slope in experiment [4] is -0.553 (inactive); in experiment [6] it was 0.00571 (inactive). Moreover, the NADPH fluorescence slope in experiment [5] was -4.4e-05 (inactive).

For `COc1ccccc1CN1CC(C(=O)N2CCN(c3ccc(F)cc3)CC2)CC1=O` (stereo not given), in experiment [1], the cell count came out at 400. Besides, the inhibition in experiment [1] is 72.8% (active); in experiment [3], -19.6% (inactive); in experiment [7], 16.3% (inactive); in experiment [8], 7.05% (inactive). In addition, the inhibition of aggregation in experiment [2] was -14.7% (inactive). The nuclei count in experiment [2] was found to be 101%; in experiment [3], 106%. For the same compound, the fluorescence slope in experiment [4] was -0.583 (inactive); in experiment [6], 0.00225 (inactive). Moreover, the NADPH fluorescence slope in experiment [5] is -4.4e-05 (inactive).

Turning to `CCc1nccn1S(=O)(=O)c1ccc2ccc(C)cc2c1`, the cell count in experiment [1] worked out at 319. The inhibition in experiment [1] was -8.5% (inactive); in experiment [3], -60.6% (inactive); in experiment [7], -9.41% (inactive); in experiment [8], -15.4% (inactive). The inhibition of aggregation in experiment [2] is -4.1% (inactive). Further, the results for the nuclei count in experiment [2] and in experiment [3] were 104% and 112%, respectively. In addition, the fluorescence slope in experiment [4] was -0.512 (inactive); in experiment [6], 0.00461 (inactive). In addition, the NADPH fluorescence slope in experiment [5] is 1.6e-05 (inactive).

On to `CCN(CC)CC(=O)Nc1ccc(-c2nc3cc(NC(=O)CN(CC)CC)ccc3o2)cc1`, for which the cell count in experiment [1] came out at 621. Moreover, the inhibition was 4.9% (inactive) in experiment [1], 41.6% (inactive) in experiment [3], -12.5% (inactive) in experiment [7] and 92.9% (active) in experiment [8]. In experiment [2], the inhibition of aggregation was -13.9% (inactive). The nuclei count in experiment [2] came to 102%; in experiment [3] it was 100%. Moreover, the fluorescence slope in experiment [4] was -0.0978 (inactive); in experiment [6], 0.00522 (inactive). Moreover, the NADPH fluorescence slope in experiment [5] was -3.8e-06 (inactive).

Take `CCOC(=O)N1CCC(Nc2c(-c3ccc(C)cc3)c(=O)c2=O)CC1`: the cell count in experiment [1] amounted to 801. The inhibition in experiment [1] is -12.2% (inactive); in experiment [3], -33.6% (inactive); in experiment [7], 2.25% (inactive); in experiment [8], 16.5% (inactive). In experiment [2], the inhibition of aggregation was 26.1% (inactive). The nuclei count in experiment [2] is 89.2%; in experiment [3], 106%. Moreover, the fluorescence slope in experiment [4] is -0.471 (inactive); in experiment [6], 0.007 (inactive). Besides, the NADPH fluorescence slope in experiment [5] was -3.2e-05 (inactive).

Regarding `NC(=O)c1c(NC(=O)CSc2nnc(-c3ccco3)n2-c2ccccc2)sc2c1CCC2`, the cell count in experiment [1] is 577. Further, the inhibition in experiment [1] was -15.4% (inactive); in experiment [3], 50.4% (inactive); in experiment [7], 30.1% (inactive); in experiment [8], 32.9% (inactive). Further, in experiment [2], the inhibition of aggregation is -3.6% (inactive). Moreover, the results for the nuclei count in experiment [2] and in experiment [3] were 115% and 132%, respectively. Moreover, the fluorescence slope in experiment [4] was -0.525 (inactive); in experiment [6], 0.00489 (inactive). For the same compound, the NADPH fluorescence slope in experiment [5] was 0.00013 (inactive).

As to `Cn1c(NCc2cccc(Br)c2)nc2ccccc21`, in experiment [1], the cell count was determined as 337. Moreover, the inhibition in experiment [1] was -4.7% (inactive); in experiment [3] it was -6.9% (inactive); in experiment [7] it was 8.28% (inactive); in experiment [8], 14.2% (inactive). Further, the inhibition of aggregation in experiment [2] is 3% (inactive). In addition, the nuclei count was determined as 103% in experiment [2] and 139% in experiment [3]. Besides, the fluorescence slope in experiment [4] was -0.528 (inactive); in experiment [6], 0.00491 (inactive). In addition, in experiment [5], the NADPH fluorescence slope is -2.6e-05 (inactive).

(Values after PubChem BioAssay.)
